Measured values from article PMC7893122 (Acta Pharmaceutica Sinica. B, 2020).

Assays:
SMO^WT = assay: GLI-luciferase activity in light2 cells with ectopic SMO^WT; format: cell-based; conditions: read-out: IC50, GLI-luciferase activity induced by SMO^WT
In short: (§1)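 NIH-3T3-derived light2 reporter cells (stable GLI-responsive firefly luciferase plus renilla vector) with forced SMO expression, exposed to test compound for 36 h. Dual-luciferase kit read-out; firefly signal normalised to TK-renilla.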

GLI2-MYC = assay: Western blot of exogenous GLI2-MYC in transfected light2 cells; format: cell-based; conditions: light2 cells transfected with GLI2-MYC
In short: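 Light2 cells lipofected with FLAG-GLI1 or MYC-GLI2-FL; test compound added 24 h after transfection. Lysis in LDS sample buffer, then SDS-PAGE. Immunoblots probed with tag or GLI2 antibodies (1:1000), with GAPDH (1:5000) as reference.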

SKM-1 = assay: Cell growth inhibition; format: cell-based; conditions: Homo sapiens, SKM-1, 72 h
In short: (§2)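 Cells seeded in 96-well plates and incubated overnight. DMSO stocks of test compound were thawed at room temperature, diluted with saline to working concentrations, and added for 72 h. Growth read by CCK-8 assay, giving IC50/GI50.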

SMO^W535L = assay: GLI-luciferase activity in light2 cells with ectopic SMO^W535L; format: cell-based; conditions: read-out: IC50, GLI-luciferase activity induced by SMO^W535L
In short: as §1

DOHH-2 = assay: Cell growth inhibition; format: cell-based; conditions: Homo sapiens, DOHH-2, 72 h
In short: as §2

hERG channel = hERG channel (Homo sapiens, UniProt Q12809); assay: hERG inhibition; format: cell-based
hERG channel, sequence (Q12809 whole entry): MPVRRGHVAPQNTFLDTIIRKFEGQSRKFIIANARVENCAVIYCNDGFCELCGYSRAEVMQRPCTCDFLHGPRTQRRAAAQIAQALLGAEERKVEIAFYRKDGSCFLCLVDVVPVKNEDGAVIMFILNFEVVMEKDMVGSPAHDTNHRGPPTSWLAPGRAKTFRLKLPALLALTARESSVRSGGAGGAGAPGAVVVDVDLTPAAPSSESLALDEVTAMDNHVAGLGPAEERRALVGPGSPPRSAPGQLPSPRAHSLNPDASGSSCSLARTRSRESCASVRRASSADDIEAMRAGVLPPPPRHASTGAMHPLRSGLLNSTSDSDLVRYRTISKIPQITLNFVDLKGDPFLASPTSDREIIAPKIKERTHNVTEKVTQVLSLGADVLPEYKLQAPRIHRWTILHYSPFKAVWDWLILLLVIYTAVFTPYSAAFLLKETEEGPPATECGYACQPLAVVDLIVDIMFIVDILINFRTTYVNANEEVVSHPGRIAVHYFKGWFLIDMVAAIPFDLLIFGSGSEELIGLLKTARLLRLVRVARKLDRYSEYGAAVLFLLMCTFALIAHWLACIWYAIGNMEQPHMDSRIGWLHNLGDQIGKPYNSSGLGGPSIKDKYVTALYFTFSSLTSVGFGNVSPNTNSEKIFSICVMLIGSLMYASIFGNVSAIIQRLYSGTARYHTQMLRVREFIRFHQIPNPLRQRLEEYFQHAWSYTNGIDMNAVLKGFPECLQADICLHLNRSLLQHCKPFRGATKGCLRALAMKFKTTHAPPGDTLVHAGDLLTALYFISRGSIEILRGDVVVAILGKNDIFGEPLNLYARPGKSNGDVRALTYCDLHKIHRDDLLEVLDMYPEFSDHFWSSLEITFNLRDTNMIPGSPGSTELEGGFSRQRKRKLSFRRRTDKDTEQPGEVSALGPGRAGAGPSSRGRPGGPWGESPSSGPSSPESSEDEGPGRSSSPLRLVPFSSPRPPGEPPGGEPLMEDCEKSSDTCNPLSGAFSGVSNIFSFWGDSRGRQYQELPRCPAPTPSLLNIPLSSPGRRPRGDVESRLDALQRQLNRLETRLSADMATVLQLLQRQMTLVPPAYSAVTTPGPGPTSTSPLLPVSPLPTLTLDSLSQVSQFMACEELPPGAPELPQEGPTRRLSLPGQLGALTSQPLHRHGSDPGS

HSC-2 = assay: Cell growth inhibition; format: cell-based; conditions: Homo sapiens, HSC-2, 72 h
In short: as §2

H1975 = assay: Cell growth inhibition; format: cell-based; conditions: Homo sapiens, NCI-H1975, 72 h
In short: as §2

GLI2 = assay: GLI-luciferase activity in light2 cells after transfection with GLI2; format: cell-based; conditions: read-out: IC50, GLI-luciferase activity provoked by forced expression of GLI2
In short: (§3)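 Light2 cells (NIH-3T3 stably carrying GLI-responsive firefly luciferase and renilla expression vector) lipofected with FLAG-GLI1 or MYC-GLI2-FL. Test compound added 24 h post-transfection, then 36 h exposure. Dual-luciferase read-out, firefly normalised to TK-renilla.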

SMO^D473H = assay: GLI-luciferase activity in light2 cells with ectopic SMO^D473H; format: cell-based; conditions: read-out: IC50, GLI-luciferase activity induced by SMO^D473H
In short: as §1

CHL normal cell line = assay: Cell growth inhibition; format: cell-based; conditions: 72 h
In short: as §2

KYSE450 = assay: Cell growth inhibition; format: cell-based; conditions: Homo sapiens, KYSE-450, 72 h
In short: as §2

BRD4 (BD1) = BRD4 (BD1) (Homo sapiens, UniProt O60885); assay: Homogeneous time-resolved fluorescence binding assay, BRD4; conditions: IC50 BRD4 (BD1), mean ± SD from three separate experiments
N87 = assay: Cell growth inhibition; format: cell-based; conditions: 72 h
In short: as §2

Colo680N = assay: Cell growth inhibition; format: cell-based; conditions: Homo sapiens, COLO-680N, 72 h
In short: as §2

CAL27 = assay: Cell growth inhibition; format: cell-based; conditions: Homo sapiens, CAL-27, 72 h
In short: as §2

GLI1 = assay: GLI-luciferase activity in light2 cells after transfection with GLI1; format: cell-based; conditions: read-out: IC50, GLI-luciferase activity provoked by forced expression of GLI1
In short: as §3

HT1080 = assay: Cell growth inhibition; format: cell-based; conditions: Homo sapiens, HT-1080, 72 h
In short: as §2

[1] = Pharmacokinetics in Sprague–Dawley rats; format: in vivo; conditions: rat
H3132 = assay: Cell growth inhibition; format: cell-based; conditions: 72 h
In short: as §2

TOV-21G = assay: Cell growth inhibition; format: cell-based; conditions: Homo sapiens, TOV21G, 72 h
In short: as §2

[2] = test system: HH signaling pathway (GLI-responsive firefly luciferase reporter); assay: Dual luciferase reporter assay; format: cell-based; conditions: read-out: IC50 GLI-luc reporter
endogenous GLI2 = assay: Western blot of endogenous GLI2 in light2 cells; format: cell-based; conditions: 25 at 10 and 100 nmol/L, GDC-0449 100 nmol/L
In short: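 Light2 cells treated with test compound, lysed in LDS sample buffer, and run on SDS-PAGE. Immunoblotting used anti-GLI2 (1:1000), with GAPDH (1:5000) as reference.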

[3] = test system: SMOA1 MB allografts (SMO^W539L); assay: SMOA1 MB allograft model; format: in vivo, nude mice; conditions: bid
In short: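 Primary SMOA1 MB allografts from ND2:SMOA1 transgenic mice grafted subcutaneously into nude mice. Dosing started at 100–150 mm3 tumour size: test compound p.o. twice daily, vehicle 0.5% CMC-Na, n ≥ 3 per group. Caliper measurement every 3 days; volume = 0.5 × length × width². Body weight tracked; group means ± SEM.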

[4] = Sprague-Dawley, plasma, iv, 1 mg/kg
[5] = Sprague-Dawley, plasma, po, 3 mg/kg

## Cn1cc(-c2cc(N3CCCCS3(=O)=O)ccc2Oc2ccc(F)cc2F)c2c(F)c[nH]c2c1=O [Compound 25]
SMO^WT
  IC50: 1.16 nM
GLI2-MYC
  Effect on expression of exogenous GLI2-MYC: failed to inhibit
SKM-1
  GI50: 19 nM
SMO^W535L
  IC50: 1.13 nM
DOHH-2
  GI50: 6.6 nM
hERG channel
  IC50: 27300 nM
HSC-2
  GI50: 770 nM
H1975
  GI50: 34 nM
GLI2
  IC50: 2.2 nM
SMO^D473H
  IC50: 1.44 nM
CHL normal cell line
  GI50: > 10000 nM
KYSE450
  GI50: 1600 nM
BRD4 (BD1)
  IC50: 1.51 ± 0.43 nM
N87
  GI50: 130 nM
Colo680N
  GI50: 2300 nM
CAL27
  GI50: 110 nM
GLI1
  IC50: 0.97 nM
HT1080
  GI50: 1000 nM
[1]; [4]
  AUC(0-inf): 614 ng·h/mL
  AUC(0-t): 614 ng·h/mL
  MRT inf: 46.2 min
  clearance: 27.2 mL/min/kg
  half-life: 32.4 min
[1]; [5]
  AUC(0-inf): 406 ng·h/mL
  AUC(0-t): 406 ng·h/mL
  Cmax: 503 ng/mL
  MRT inf: 57 min
  Tmax: 15 min
  half-life: 57.6 min
[1]; i.v. 1 mg/kg
  Vss_obs: 1.258 L/kg
H3132
  GI50: 140 nM
TOV-21G
  GI50: 23 nM
[2]
  IC50: 0.48 ± 0.08 nM
Endogenous GLI2
  Effect on abundance of endogenous GLI2 proteins: dramatically reduced
[3]; 5 mg/kg p.o.
  Tolerability: well tolerant
[3]; 5 mg/kg p.o., Fig. 6A
  tumor growth inhibition (TGI): 83.3%
[3]; 10 mg/kg p.o.
  Tolerability: well tolerant
[3]; 10 mg/kg p.o., Fig. 5A
  tumor growth inhibition (TGI): 88.2%
[3]; 10 mg/kg p.o., Fig. 5B
  Body weight change: No obvious body weight loss
[3]; 10 mg/kg p.o., Fig. 6A
  tumor growth inhibition (TGI): 87.6%
